Test: Adverse events suspected to be study drug related, phase 1 study
Type: in vivo, human
In short: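 Adult patients with advanced solid tumours and confirmed MET dysregulation took oral capsules twice daily from 100 up to 600 mg in escalation, or 400 mg bid tablets, in 28-day cycles. Expansion was 600 mg bid capsules, with a switch to 400 mg bid tablets allowed. Patients were included if they had ≥1 dose and ≥1 valid post-baseline safety assessment. Events were graded by CTCAE v4.0.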

[1] = drug-related, all escalation N=38
[2] = drug-related, all expansions RP2D N=38
[3] = drug-related, escalation 400 mg bid tablet n=5
[4] = drug-related, escalation 450 mg bid n=9
[5] = drug-related, escalation 600 mg bid n=8

CNC(=O)c1ccc(-c2cnc3ncc(Cc4ccc5ncccc5c4)n3n2)cc1F [capmatinib]
tolerability (across all explored doses): well tolerated | ALT increased, all grades [1]: 3 (8) n (%) | ALT increased, grade 3/4 [1]: 2 (5) n (%) | AST increased, all grades [1]: 5 (13) n (%) | AST increased, grade 3/4 [1]: 1 (3) n (%) | Amylase increased, all grades [1]: 2 (5) n (%) | Amylase increased, grade 3/4 [1]: 1 (3) n (%) | Asthenia, all grades [1]: 6 (16) n (%) | Asthenia, grade 3/4 [1]: 0 n (%) | Blood bilirubin increased, all grades [1]: 4 (11) n (%) | Blood bilirubin increased, grade 3/4 [1]: 1 (3) n (%) | Blood creatinine increased, all grades [1]: 2 (5) n (%) | Blood creatinine increased, grade 3/4 [1]: 0 n (%) | Constipation, all grades [1]: 3 (8) n (%) | Constipation, grade 3/4 [1]: 0 n (%) | Decreased appetite, all grades [1]: 11 (29) n (%) | Diarrhea, all grades [1]: 5 (13) n (%) | Diarrhea, grade 3/4 [1]: 0 n (%) | Dizziness, all grades [1]: 1 (3) n (%) | Dizziness, grade 3/4 [1]: 0 n (%) | Dyspepsia, all grades [1]: 1 (3) n (%) | Dyspepsia, grade 3/4 [1]: 0 n (%) | Fatigue, all grades [1]: 10 (26) n (%) | Fatigue, grade 3/4 [1]: 3 (8) n (%) | Headache, all grades [1]: 2 (5) n (%) | Headache, grade 3/4 [1]: 0 n (%) | Hypoalbuminemia, all grades [1]: 6 (16) n (%) | Hypoalbuminemia, grade 3/4 [1]: 1 (3) n (%) | Hypophagia, all grades [1]: 2 (5) n (%) | Hypophagia, grade 3/4 [1]: 2 (5) n (%) | Lipase increased, all grades [1]: 1 (3) n (%) | Lipase increased, grade 3/4 [1]: 1 (3) n (%) | Maculo‐papular rash, all grades [1]: 1 (3) n (%) | Maculo‐papular rash, grade 3/4 [1]: 0 n (%) | Myalgia, all grades [1]: 2 (5) n (%) | Myalgia, grade 3/4 [1]: 0 n (%) | Nausea, all grades [1]: 12 (32) n (%) | Nausea, grade 3/4 [1]: 0 n (%) | Odynophagia, all grades [1]: 2 (5) n (%) | Odynophagia, grade 3/4 [1]: 0 n (%) | Peripheral edema, all grades [1]: 8 (21) n (%) | Peripheral edema, grade 3/4 [1]: 1 (3) n (%) | Pyrexia, all grades [1]: 2 (5) n (%) | Pyrexia, grade 3/4 [1]: 0 n (%) | Stomatitis, all grades [1]: 2 (5) n (%) | Stomatitis, grade 3/4 [1]: 0 n (%) | Thrombocytopenia, all grades [1]: 1 (3) n (%) | Thrombocytopenia, grade 3/4 [1]: 0 n (%) | Total protein decreased, all grades [1]: 2 (5) n (%) | Total protein decreased, grade 3/4 [1]: 0 n (%) | Upper abdominal pain, all grades [1]: 2 (5) n (%) | Upper abdominal pain, grade 3/4 [1]: 0 n (%) | Vomiting, all grades [1]: 11 (29) n (%) | Vomiting, grade 3/4 [1]: 0 n (%) | ALT increased, all grades [2]: 2 (5) n (%) | ALT increased, grade 3/4 [2]: 2 (5) n (%) | AST increased, all grades [2]: 4 (11) n (%) | Amylase increased, all grades [2]: 0 n (%) | Amylase increased, grade 3/4 [2]: 0 n (%) | Asthenia, all grades [2]: 2 (5) n (%) | Asthenia, grade 3/4 [2]: 0 n (%) | Blood bilirubin increased, all grades [2]: 0 n (%) | Blood bilirubin increased, grade 3/4 [2]: 0 n (%) | Blood creatinine increased, all grades [2]: 2 (5) n (%) | Blood creatinine increased, grade 3/4 [2]: 1 (3) n (%) | Constipation, all grades [2]: 1 (3) n (%) | Constipation, grade 3/4 [2]: 0 n (%) | Decreased appetite, all grades [2]: 4 (11) n (%) | Decreased appetite, grade 3/4 [2]: 0 n (%) | Diarrhea, all grades [2]: 7 (18) n (%) | Diarrhea, grade 3/4 [2]: 0 n (%) | Dizziness, all grades [2]: 2 (5) n (%) | Dizziness, grade 3/4 [2]: 0 n (%) | Dyspepsia, all grades [2]: 2 (5) n (%) | Dyspepsia, grade 3/4 [2]: 0 n (%) | Fatigue, all grades [2]: 9 (24) n (%) | Fatigue, grade 3/4 [2]: 1 (3) n (%) | Headache, all grades [2]: 1 (3) n (%) | Headache, grade 3/4 [2]: 0 n (%) | Hypoalbuminemia, all grades [2]: 1 (3) n (%) | Hypoalbuminemia, grade 3/4 [2]: 0 n (%) | Lipase increased, all grades [2]: 3 (8) n (%) | Lipase increased, grade 3/4 [2]: 2 (5) n (%) | Localized edema, all grades [2]: 2 (5) n (%) | Localized edema, grade 3/4 [2]: 0 n (%) | Maculo‐papular rash, all grades [2]: 2 (5) n (%) | Maculo‐papular rash, grade 3/4 [2]: 0 n (%) | Myalgia, all grades [2]: 2 (5) n (%) | Myalgia, grade 3/4 [2]: 0 n (%) | Nausea, all grades [2]: 11 (29) n (%) | Nausea, grade 3/4 [2]: 1 (3) n (%) | Odynophagia, all grades [2]: 0 n (%) | Odynophagia, grade 3/4 [2]: 0 n (%) | Peripheral edema, all grades [2]: 10 (26) n (%) | Peripheral edema, grade 3/4 [2]: 0 n (%) | Pyrexia, all grades [2]: 0 n (%) | Pyrexia, grade 3/4 [2]: 0 n (%) | Stomatitis, all grades [2]: 1 (3) n (%) | Stomatitis, grade 3/4 [2]: 0 n (%) | Thrombocytopenia, all grades [2]: 2 (5) n (%) | Thrombocytopenia, grade 3/4 [2]: 1 (3) n (%) | Total protein decreased, all grades [2]: 0 n (%) | Total protein decreased, grade 3/4 [2]: 0 n (%) | Upper abdominal pain, all grades [2]: 0 n (%) | Upper abdominal pain, grade 3/4 [2]: 0 n (%) | Vomiting, all grades [2]: 7 (18) n (%) | Vomiting, grade 3/4 [2]: 1 (3) n (%) | ALT increased, all grades [3]: 1 (20) n (%) | ALT increased, grade 3/4 [3]: 0 n (%) | AST increased, all grades [3]: 1 (20) n (%) | Amylase increased, all grades [3]: 0 n (%) | Amylase increased, grade 3/4 [3]: 0 n (%) | Asthenia, all grades [3]: 1 (20) n (%) | Asthenia, grade 3/4 [3]: 0 n (%) | Blood bilirubin increased, all grades [3]: 0 n (%) | Blood bilirubin increased, grade 3/4 [3]: 0 n (%) | Blood creatinine increased, all grades [3]: 0 n (%) | Blood creatinine increased, grade 3/4 [3]: 0 n (%) | Constipation, all grades [3]: 1 (20) n (%) | Constipation, grade 3/4 [3]: 0 n (%) | Decreased appetite, all grades [3]: 0 n (%) | Decreased appetite, grade 3/4 [3]: 0 n (%) | Diarrhea, all grades [3]: 1 (20) n (%) | Diarrhea, grade 3/4 [3]: 0 n (%) | Dizziness, all grades [3]: 1 (20) n (%) | Dizziness, grade 3/4 [3]: 0 n (%) | Dyspepsia, all grades [3]: 0 n (%) | Dyspepsia, grade 3/4 [3]: 0 n (%) | Fatigue, all grades [3]: 1 (20) n (%) | Fatigue, grade 3/4 [3]: 0 n (%) | Headache, all grades [3]: 0 n (%) | Headache, grade 3/4 [3]: 0 n (%) | Hypoalbuminemia, all grades [3]: 2 (40) n (%) | Hypoalbuminemia, grade 3/4 [3]: 0 n (%) | Hypophagia, all grades [3]: 0 n (%) | Hypophagia, grade 3/4 [3]: 0 n (%) | Lipase increased, all grades [3]: 0 n (%) | Lipase increased, grade 3/4 [3]: 0 n (%) | Maculo‐papular rash, all grades [3]: 0 n (%) | Maculo‐papular rash, grade 3/4 [3]: 0 n (%) | Myalgia, all grades [3]: 0 n (%) | Myalgia, grade 3/4 [3]: 0 n (%) | Nausea, all grades [3]: 2 (40) n (%) | Nausea, grade 3/4 [3]: 0 n (%) | Odynophagia, all grades [3]: 1 (20) n (%) | Odynophagia, grade 3/4 [3]: 0 n (%) | Peripheral edema, all grades [3]: 2 (40) n (%) | Peripheral edema, grade 3/4 [3]: 0 n (%) | Pyrexia, all grades [3]: 0 n (%) | Pyrexia, grade 3/4 [3]: 0 n (%) | Stomatitis, all grades [3]: 1 (20) n (%) | Stomatitis, grade 3/4 [3]: 0 n (%) | Thrombocytopenia, all grades [3]: 0 n (%) | Thrombocytopenia, grade 3/4 [3]: 0 n (%) | Total protein decreased, all grades [3]: 0 n (%) | Total protein decreased, grade 3/4 [3]: 0 n (%) | Upper abdominal pain, all grades [3]: 1 (20) n (%) | Upper abdominal pain, grade 3/4 [3]: 0 n (%) | Vomiting, all grades [3]: 1 (20) n (%) | Vomiting, grade 3/4 [3]: 0 n (%) | ALT increased, all grades [4]: 1 (11) n (%) | ALT increased, grade 3/4 [4]: 1 (11) n (%) | AST increased, all grades [4]: 1 (11) n (%) | AST increased, grade 3/4 [4]: 1 (11) n (%) | Amylase increased, all grades [4]: 0 n (%) | Amylase increased, grade 3/4 [4]: 0 n (%) | Asthenia, all grades [4]: 1 (11) n (%) | Asthenia, grade 3/4 [4]: 0 n (%) | Blood bilirubin increased, all grades [4]: 0 n (%) | Blood bilirubin increased, grade 3/4 [4]: 0 n (%) | Blood creatinine increased, all grades [4]: 0 n (%) | Blood creatinine increased, grade 3/4 [4]: 0 n (%) | Constipation, all grades [4]: 0 n (%) | Constipation, grade 3/4 [4]: 0 n (%) | Decreased appetite, all grades [4]: 3 (33) n (%) | Decreased appetite, grade 3/4 [4]: 0 n (%) | Diarrhea, all grades [4]: 0 n (%) | Diarrhea, grade 3/4 [4]: 0 n (%) | Dizziness, all grades [4]: 0 n (%) | Dizziness, grade 3/4 [4]: 0 n (%) | Dyspepsia, all grades [4]: 0 n (%) | Dyspepsia, grade 3/4 [4]: 0 n (%) | Fatigue, all grades [4]: 3 (33) n (%) | Fatigue, grade 3/4 [4]: 1 (11) n (%) | Headache, all grades [4]: 1 (11) n (%) | Headache, grade 3/4 [4]: 0 n (%) | Hypoalbuminemia, all grades [4]: 0 n (%) | Hypoalbuminemia, grade 3/4 [4]: 0 n (%) | Hypophagia, all grades [4]: 0 n (%) | Hypophagia, grade 3/4 [4]: 0 n (%) | Lipase increased, all grades [4]: 0 n (%) | Lipase increased, grade 3/4 [4]: 0 n (%) | Maculo‐papular rash, all grades [4]: 1 (11) n (%) | Maculo‐papular rash, grade 3/4 [4]: 0 n (%) | Myalgia, all grades [4]: 0 n (%) | Myalgia, grade 3/4 [4]: 0 n (%) | Nausea, all grades [4]: 4 (44) n (%) | Nausea, grade 3/4 [4]: 0 n (%) | Odynophagia, all grades [4]: 0 n (%) | Odynophagia, grade 3/4 [4]: 0 n (%) | Peripheral edema, all grades [4]: 2 (22) n (%) | Peripheral edema, grade 3/4 [4]: 0 n (%) | Pyrexia, all grades [4]: 1 (11) n (%) | Pyrexia, grade 3/4 [4]: 0 n (%) | Stomatitis, all grades [4]: 0 n (%) | Stomatitis, grade 3/4 [4]: 0 n (%) | Thrombocytopenia, all grades [4]: 0 n (%) | Thrombocytopenia, grade 3/4 [4]: 0 n (%) | Total protein decreased, all grades [4]: 0 n (%) | Total protein decreased, grade 3/4 [4]: 0 n (%) | Upper abdominal pain, all grades [4]: 0 n (%) | Upper abdominal pain, grade 3/4 [4]: 0 n (%) | Vomiting, all grades [4]: 3 (33) n (%) | Vomiting, grade 3/4 [4]: 0 n (%) | ALT increased, all grades [5]: 1 (13) n (%) | ALT increased, grade 3/4 [5]: 1 (13) n (%) | AST increased, all grades [5]: 2 (25) n (%) | Amylase increased, all grades [5]: 0 n (%) | Amylase increased, grade 3/4 [5]: 0 n (%) | Asthenia, all grades [5]: 0 n (%) | Asthenia, grade 3/4 [5]: 0 n (%) | Blood bilirubin increased, all grades [5]: 1 (13) n (%) | Blood bilirubin increased, grade 3/4 [5]: 0 n (%) | Blood creatinine increased, all grades [5]: 0 n (%) | Blood creatinine increased, grade 3/4 [5]: 0 n (%) | Constipation, all grades [5]: 0 n (%) | Constipation, grade 3/4 [5]: 0 n (%) | Decreased appetite, all grades [5]: 3 (38) n (%) | Decreased appetite, grade 3/4 [5]: 0 n (%) | Diarrhea, all grades [5]: 2 (25) n (%) | Diarrhea, grade 3/4 [5]: 0 n (%) | Dizziness, all grades [5]: 0 n (%) | Dizziness, grade 3/4 [5]: 0 n (%) | Dyspepsia, all grades [5]: 1 (13) n (%) | Dyspepsia, grade 3/4 [5]: 0 n (%) | Fatigue, all grades [5]: 3 (38) n (%) | Fatigue, grade 3/4 [5]: 0 n (%) | Headache, all grades [5]: 0 n (%) | Headache, grade 3/4 [5]: 0 n (%) | Hypoalbuminemia, all grades [5]: 1 (13) n (%)
